Experimental data taken from ChEMBL document CHEMBL4513216, “Probing the Open Global Health Chemical Diversity Library for Multistage-Active Starting Points for Next-Generation Antimalarials” (ACS Infect Dis, 2020).

Test: Toxicity liver stage against HepG2, at 10uM
Format: cell-based
Set-up: test concentration 10 uM, cell line HepG2-A16-CD81EGFP
Details: human, HepG2-A16-CD81EGFP cells; read-out: INHIBITION
How it was run: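 Uninfected HepG2-A16-CD81EGFP cells, 3 × 10^3 per well, 1536-well, plated on prespotted compound at 10 μM final, parasite-free screening media added to match infected plates; puromycin 10 μM positive, DMSO 0.5% negative; run in parallel with 48 h PbLuc assay at 37 °C, 5% CO2; viability by CellTiter-Glo luminescence, normalized to controls.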

SMILES	cytotoxicity at 10 µM [%]
O[C@@H]1C[C@@H](c2nc(Cc3ccccc3)no2)N(Cc2ncc[nH]2)C1	2.63
CN1C(=O)CO[C@H](c2ccc(NC(=O)c3cccc(F)c3)cc2)[C@H]1CO	10
CC(=O)N1CCN2C[C@H](CO)[C@@H](c3ccccc3)[C@H]2C1	3.54
CC(C)NC(=O)[C@H](C)NC(=O)N1CCN(c2ccc(Cl)cc2)CC1	0.592
Cn1cccc1C(O)CNS(=O)(=O)Cc1ccccc1 (centres undefined)	-37.1
CC(C)NC(=O)NCCn1nc(C(F)(F)F)n(C)c1=O	-0.173
CN(C)c1ccc(C(O)CNS(=O)(=O)C2CC2)cc1 (centres undefined)	-4.99
Cc1cccc(C(=O)N2CCc3c(CN(C)C)nn(C)c3C2)n1	3.61
O=C(c1ccoc1)N1CCC2(C1)CN(c1nccs1)C2	1.07
Cc1noc([C@H]2COC[C@H]3CN(C(=O)Cc4cccc(F)c4)C[C@H]32)n1	6.93
Cc1cccc(N2CCCC3(C2)CN(c2nncs2)CCO3)c1 (centres undefined)	9
CCO[C@H]1CO[C@@]2(CCCN(C(=O)c3ccc(OC)c(F)c3)C2)C1	5.69
COc1ccc(Br)c(C(=O)NCC2CCN(S(=O)(=O)C3CC3)CC2)c1	-24.3
CC(C)N(C)C(=O)C1=NOC2(CCN(C(=O)c3ccccn3)C2)C1 (centres undefined)	-13.4
CCn1cc(CNC(=O)C2CCCC2)cn1	9.18
CCn1cc(CN2CCN(C(=O)c3cc(Br)cs3)CC2)c(C)n1	4.95
CCc1ccccc1NC(=O)NCc1nnc(SC)n1C	3.73
Cc1ncc(CNC(=O)CCc2ccccc2F)c(C2CCCN2C)n1 (centres undefined)	-7.55
Nc1nc(C2CCN(C(=O)c3cnccn3)CC2)cs1	-7.33
COc1ccc(S(=O)(=O)N2CCC(O)(CN(C)C)C2)cc1 (centres undefined)	-3.36
Cc1cc(-c2cc(F)ccc2C(=O)O)nc(C2CCCCN2C(C)C)n1 (centres undefined)	-3.42
C[C@]1(O)CN(Cc2cscn2)CC[C@@H]1Oc1cccc(F)c1	7.08

SMILES	cytotoxicity at 10 µM [%]
Cn1ccnc1CN1CCC(Cc2ccccn2)CC1	-10.2
CNc1nc(C2CCCCN2C(=O)COC)nc2c1CN(C)CC2 (centres undefined)	-13.1
CNc1nc(C2CCCCN2C(=O)C(C)(C)OC)nc2c1CN(C)CC2 (centres undefined)	-6.61
CC(=O)N1CCCCC1c1nnc2n1CCNC2 (centres undefined)	14.7
CCc1noc(CN2CCOC3(CCCC3)C2)n1	-3.54
O=C(NCc1cccnc1-n1cncn1)c1cc(Cl)ccn1	-3.76
CCC(=O)NCC(=O)NCC1(O)CCC(C(C)(C)C)CC1 (centres undefined)	6.93
Cc1cccc(CNc2ccc(C(=O)N3CCC(CO)CC3)cc2)c1	18.9
Cc1cnc(CN2CCN(C(C)c3nc(C(C)C)no3)CC2)cn1 (centres undefined)	9.74
O=C(NCC(O)c1ccc(F)cc1F)c1cccnc1O (centres undefined)	7.58
CCCOc1cc(C)ccc1NC(=O)NCCNC(=O)C(C)C	8.31
CN(c1ncc(C(N)=O)cc1Cl)C1CCC(c2ccccc2)CC1 (centres undefined)	38.8
CC(CCSc1ccccc1)N1CCN(C(=O)c2cccs2)CC1 (centres undefined)	25.5
O=C(c1cc2ccccc2o1)N1CCN(Cn2cc(Cl)cn2)CC1	9.31
CCc1ncnc(N(C)CC2CCCCO2)c1F (centres undefined)	3.17
CC(NC(=O)N1CCSC(C)(C)C1)c1noc(-c2ccccc2)n1 (centres undefined)	-22.3
CCOc1cccc(C(C)NCc2ccc(OC)c(OC)c2OC)c1 (centres undefined)	29.4
Cc1ccc(N2CCCC3(CCN(C(=O)c4sccc4C)C3)C2)nn1 (centres undefined)	-107
CN1C(=O)CC(c2ccccc2)C12CCN(c1ncccn1)CC2 (centres undefined)	-99.4
CS(=O)(=O)N1C[C@H](NC(=O)c2ccno2)[C@@H]2OCCC[C@@H]21	-112
O=C(CC1CC1)N1CCC2(CC1)CN(c1ccsc1)C(=O)CO2	-73.1
Cc1cccc(CN2C(=O)CC[C@@H]3[C@H]2CCN3CC2CCOCC2)n1	5.89

SMILES	cytotoxicity at 10 µM [%]
CN(c1nccc(-c2cnc3sc(Cl)cn3c2=O)n1)C1CCCCC1	1.36
NCCC1CN(c2nc(-c3ccccc3)nc3c2CCNC3)CCO1 (centres undefined)	-9.26
NCCn1cc(C(=O)N2CCCCCC2c2ccco2)nn1 (centres undefined)	-4.94
c1cncc(CN2CCc3ncnc(NCCc4c[nH]cn4)c3CC2)c1	2.57
c1ccc(CCc2n[nH]c(CCN3CCCCC3)n2)cc1	5.05
CSCc1ccc(N2CCN(c3ccc(Cl)cn3)CC2)nc1	-9.64
Cc1cc(C)n(CCN(C)c2ccc(-c3nc(C4CC4)no3)cn2)n1	6.08
CN1CCNC(=O)C12CCN(C(=O)c1ccc3[nH]c(=O)[nH]c3c1)CC2	0.5
CCOc1ccc(CN2CCC3(CC2)CNC(=O)C3)cn1	0.987
Fc1ccccc1Cc1noc(CN2CC[C@@H]3CCCC[C@H]3C2)n1	-6.1
Cc1nc2c(c(N(C)CC3Cc4ccccc4CN3C)n1)CCNCC2 (centres undefined)	-29
O=C(NCCCc1nnc2ccccn12)c1ccccc1C1CCNC1 (centres undefined)	-2.51
O=C(c1cccc(S(=O)(=O)NCCc2cscn2)c1)N1CCOCC1	5.67
COc1ccccc1OC1CCN(c2nccc(N)n2)CC1	9.28
CSc1ccccc1C(=O)NCc1cc2n(n1)CCCN(CC(C)C)C2	3.05
CCN1CCCC1CNC(=O)CCSc1ccc2c(c1)OCCO2 (centres undefined)	-1.58
CN(CCO)Cc1nnc(C2CCN(C(=O)CN3CCCC3)CC2)n1C	2.1
COCc1cc(N2CCOC(c3ccc(F)cc3)C2)ncn1 (centres undefined)	-0.987
CSCc1noc(CNC(=O)[C@H]2CNC[C@@H](C(=O)N3CCCC3)C2)n1	2.79
Cc1ccc([C@H]2CN(C(C)C)C[C@@H]2NS(=O)(=O)N2CCOCC2)o1	-1.01
CN(c1ccc(C(=O)NCCN2CCOCC2)c(Cl)c1)S(C)(=O)=O	-11.1
CCC(NC(=O)c1coc(COc2cccc(F)c2F)n1)C(=O)NC (centres undefined)	1.03

SMILES	cytotoxicity at 10 µM [%]
Cc1nnc(SCC(=O)N2CCC3(CC2)c2ccccc2CC3O)o1 (centres undefined)	-20.7
O=C(CCC1CCN(Cc2ncc[nH]2)CC1)Nc1ccccc1Cl	-21.8
OCCC1CN(C2CCC2)CCN1C1CCCC1 (centres undefined)	-18.5
CN(CCc1ccccc1)c1cnn(CC(=O)N2CCSCC2)c(=O)c1	-8.74
CCOC(=O)COc1ccc(C(C)=O)c(O)c1	-19.3
COCc1cc(CNc2cnn(CC(F)F)c2)ccc1OC	-7.58
CCOc1ncccc1CNC(=O)c1cccc(C)n1	-2.42
CC(C)c1nc(CN2CCC(c3ccnn3CCO)CC2)no1	-5.71
Cc1nccn1CC1CCCN1S(=O)(=O)Cc1ccc(F)cc1 (centres undefined)	-7.69
Cc1cc(C(=O)N2CCCC2c2noc(C)n2)[nH]n1 (centres undefined)	-18.7
CC(C)c1noc(CCC(=O)NCC2CC2)n1	-28.7
CCc1ncc2c(n1)CN(CCCc1nc3ccccc3o1)CC2	-10.6
O=C(c1cccc2c1OCO2)N1CCCCC1Cn1cccn1 (centres undefined)	-1.25
COCCCNc1c(C#N)c2c(c3nncn13)CN(C)CC2	5.86
CCN1C(=O)CCC12CCC(NC(=O)c1ccncc1F)CC2 (centres undefined)	0.758
Cn1nnc2c1CCN(CC1CC1)C2COCC1CC1 (centres undefined)	-110
COCC1CN(Cc2ccc3c(c2)OCO3)Cc2ncn(C)c21 (centres undefined)	4.18
CNCC(=O)N1CCCC1c1cncc(Oc2ccc(F)cc2)n1 (centres undefined)	-6.44
COCC(=O)N1CCn2c(COc3cccnc3)cnc2C1C (centres undefined)	2.14
Cc1ccc(N2C[C@H](C)[C@]3(CCN(c4cccnc4)C3=O)C2)nn1	-1.22
CC(=O)N1CCC(c2nc3ccc(-c4ccnn4C)cn3n2)CC1	6.84
CN1C(=O)CCC12CCN(c1ccc(C#N)cn1)CC2	-109

SMILES	cytotoxicity at 10 µM [%]
O=C([C@H]1C[C@H]2OCC[C@H]2N(Cc2ccc(F)cc2)C1)N1CCCCO1	-65.5
COCc1nc(-c2ccnc(N3CCNCC3)n2)no1	12.5
COCC1c2c(cnn2C)CCN1C(=O)c1cc(C)on1 (centres undefined)	-79.5
CN(C)C(=O)CN1CCn2cc(Cn3cccn3)nc2C1	4.96
O=C(Cc1ccccn1)N1CCc2ncnc(NC3CCC3)c2CC1	3.25
O=C(C1CCC2(CCN(CC3CCOCC3)CC2)O1)N1CCCCO1 (centres undefined)	1.08
CN(C)CCOCC1CN(Cc2ccsc2)Cc2nnn(C)c21 (centres undefined)	14.1
O=C(NCc1ccco1)[C@H]1CC[C@@H]2[C@@H](CCN2c2ncc(F)cn2)O1	-78.4
CNC(=O)CN1CCOCC12CCN(CCc1ccccc1)CC2	-76.8
c1cc(CN2CCC3(CCOCC3COCC3CC3)CC2)co1 (centres undefined)	-2.69
CCN1CC2(CCOCC2)c2cc(NS(=O)(=O)CC)ccc21	-104
CN(Cc1ccco1)[C@@H]1CN(Cc2cnn(C)c2)[C@@H]2CCCO[C@H]12	-75.8
CNC(=O)[C@@]12CCO[C@@H]1CCN(Cc1cccc(C)c1)C2	-78.4
COCCC(=O)N1CC[C@@H](N2CCOCC2)[C@@H]1Cc1ccccc1	-70.4
Cc1cccc(CN2C[C@@H]3COC[C@]3(CNC(=O)c3ccccc3)C2)n1	-0.0606
O=C([C@H]1C[C@H]2OCC[C@H]2N(Cc2cccnc2)C1)N1CCCO1	-2.83
Cn1cc(C(=O)NCc2cncc3c2CCN(S(C)(=O)=O)C3)cn1	-105
CN(Cc1ccco1)Cc1cncc2c1CCN(Cc1ccoc1)C2	-108
Cc1nc(CO[C@H]2CN(C(=O)c3cccn3C)[C@@H]3COC[C@H]23)cs1	-112
CNC(=O)c1ccc2c(c1)C1(CCN(CCOC)CC1)C(=O)N2	-1.92
NCC1CCC(C(NC(=O)CC2CCCCC2)c2ccccn2)CC1 (centres undefined)	-7.19
